# Assays:
# Type in all cases: functional
# [1] = Growth inhibition of human UO31 cells assessed as cell growth at 10^-4 M incubated for 48 hrs by sulforhodamine B assay; conditions: UO-31, 48 h, read-out: Activity
# [2] = Growth inhibition of human OVCAR4 cells assessed as cell growth at 10^-8 M incubated for 48 hrs by sulforhodamine B assay; conditions: OVCAR-4, 48 h, read-out: Activity
# [3] = tested on: SR; assay: Growth inhibition of human SR cells assessed as cell growth at 10^-6 M incubated for 48 hrs by sulforhodamine B assay; conditions: read-out: Activity
# [4] = tested on: K562; assay: Growth inhibition of human K562 cells assessed as cell growth at 10 uM incubated for 48 hrs by sulforhodamine B assay; conditions: K562, 48 h, read-out: Activity
# [5] = Growth inhibition of human SNB75 cells assessed as cell growth at 10^-5 M incubated for 48 hrs by sulforhodamine B assay; conditions: SNB-75, 48 h, read-out: Activity
# [6] = Growth inhibition of human Hs 578T cells incubated for 48 hrs by sulforhodamine B assay
# Method in brief: (§1)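 Cells were plated at 5,000–40,000 per well according to doubling time and preincubated 24 h at 37 °C in 5% CO2; time-zero plates were then TCA-fixed. Five concentrations (10-fold or ½-log dilutions, DMSO stock) were incubated 48 h. Cells were TCA-fixed, stained with 0.4% SRB and read at 515 nm. GI50 was taken where [(Ti−Tz)/(C−Tz)]×100 = 50.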
# [7] = Growth inhibition of human UACC62 cells incubated for 48 hrs by sulforhodamine B assay; conditions: UACC-62, 48 h; method in brief: as §1
# [8] = Growth inhibition of human OVCAR8 cells assessed as cell growth at 10 uM incubated for 48 hrs by sulforhodamine B assay; conditions: OVCAR-8, 48 h, read-out: Activity
# [9] = Growth inhibition of human SW620 cells incubated for 48 hrs by sulforhodamine B assay; conditions: SW-620, 48 h; method in brief: as §1
# [10] = Growth inhibition of human SW620 cells assessed as cell growth at 10^-8 M incubated for 48 hrs by sulforhodamine B assay; conditions: SW-620, 48 h, read-out: Activity
# [11] = tested on: SK-MEL-5; assay: Growth inhibition of human SK-MEL-5 cells assessed as cell growth at 10^-8 M incubated for 48 hrs by sulforhodamine B assay; conditions: SK-MEL-5, 48 h, read-out: Activity
# [12] = Growth inhibition of human DU145 cells assessed as cell growth at 10^-8 M incubated for 48 hrs by sulforhodamine B assay; conditions: DU-145, 48 h, read-out: Activity
# Method in brief: (§2)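 Cells seeded at 5,000–40,000/well according to doubling time and preincubated 24 h at 37 °C, 5% CO2. Time-zero plates were TCA-fixed. DMSO concentrate was diluted in medium with 50 µg/ml gentamicin to give five concentrations (10-fold or ½ log steps), then exposed 48 h. Cells were TCA-fixed, stained with 0.4% SRB and read at 515 nm. Percent growth was taken against time-zero and control; GI50, TGI and LC50 derived.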
# [13] = tested on: NCI/ADR-RES; assay: Growth inhibition of human NCI/ADR-RES cells assessed as cell growth at 10 uM incubated for 48 hrs by sulforhodamine B assay; conditions: read-out: Activity
# [14] = tested on: SR; assay: Growth inhibition of human SR cells assessed as cell growth at 10^-5 M incubated for 48 hrs by sulforhodamine B assay; conditions: read-out: Activity
# [15] = Growth inhibition of human OVCAR5 cells assessed as cell growth at 10 uM incubated for 48 hrs by sulforhodamine B assay; conditions: OVCAR-5, 48 h, read-out: Activity
# [16] = Growth inhibition of human HCC2998 cells assessed as cell growth at 10 uM incubated for 48 hrs by sulforhodamine B assay; conditions: HCC 2998, 48 h, read-out: Activity
# Method in brief: (§3)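 Primary screen at one dose (10 µM) across 60 human cancer cell lines. Readout was growth percent relative to untreated control and time-zero.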
# [17] = tested on: K562; assay: Growth inhibition of human K562 cells assessed as cell growth at 10^-5 M incubated for 48 hrs by sulforhodamine B assay; conditions: K562, 48 h, read-out: Activity
# [18] = Growth inhibition of human RPMI8226 cells assessed as cell growth at 10^-6 M incubated for 48 hrs by sulforhodamine B assay; conditions: RPMI-8226, 48 h, read-out: Activity
# [19] = tested on: MDA-MB-468; assay: Growth inhibition of human MDA-MB-468 cells assessed as cell growth at 10^-5 M incubated for 48 hrs by sulforhodamine B assay; conditions: MDA-MB-468, 48 h, read-out: Activity
# [20] = Growth inhibition of human HL-60(TB) cells assessed as cell growth at 10^-8 M incubated for 48 hrs by sulforhodamine B assay; conditions: HL-60, 48 h, read-out: Activity
# Method in brief: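 Cells plated at 5,000–40,000/well according to doubling time and preincubated 24 h at 37 °C, 5% CO₂, with time-zero plates TCA-fixed. Drugs were kept as DMSO concentrates at 400× the top concentration and diluted in medium with 50 µg/ml gentamicin. Five 10-fold or ½-log dilutions were run for 48 h, followed by SRB staining and A515. Percent growth = (Ti−Tz)/(C−Tz)×100, or (Ti−Tz)/Tz×100 when Ti<Tz.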
# [21] = Growth inhibition of human COLO205 cells assessed as cell growth at 10^-5 M incubated for 48 hrs by sulforhodamine B assay; conditions: COLO 205, 48 h, read-out: Activity; method in brief: as §2
# [22] = tested on: M14; assay: Growth inhibition of human M14 cells assessed as cell growth at 10^-5 M incubated for 48 hrs by sulforhodamine B assay; conditions: M14, 48 h, read-out: Activity
# [23] = Growth inhibition of human HCT15 cells assessed as cell growth at 10 uM incubated for 48 hrs by sulforhodamine B assay; conditions: HCT-15, 48 h, read-out: Activity; method in brief: as §3
# [24] = Growth inhibition of human OVCAR5 cells assessed as cell growth at 10^-6 M incubated for 48 hrs by sulforhodamine B assay; conditions: OVCAR-5, 48 h, read-out: Activity
# [25] = tested on: CCRF-CEM; assay: Growth inhibition of human CCRF-CEM cells assessed as cell growth at 10^-8 M incubated for 48 hrs by sulforhodamine B assay; conditions: read-out: Activity
# Method in brief: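 Leukemia line in the five-dose format: five concentrations from 10-fold or ½-log serial dilutions. Plated at 5,000–40,000 cells per well, preincubated 24 h, then compound added for 48 h at 37 °C, 5% CO₂. Sulforhodamine B absorbance read at 515 nm. Growth is computed against time-zero (Tz) and control (C) readings; GI₅₀ is where [(Ti−Tz)/(C−Tz)]×100 = 50.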
# [26] = tested on: SK-MEL-5; assay: Growth inhibition of human SK-MEL-5 cells assessed as cell growth at 10^-7 M incubated for 48 hrs by sulforhodamine B assay; conditions: SK-MEL-5, 48 h, read-out: Activity
# [27] = read-out: LC50 (the source's name)
# [28] = read-out: pLC50 (the source's name) (converted)
compound,measurement,setting,value
c1ccc(-c2nc(Nc3ccc(-c4nc5ccccc5[nH]4)cc3)nc(N3CCOCC3)n2)cc1,growth at 100 µM,[1],-76%
same,growth at 0.01 µM,[2],104%
same,growth at 1 µM,[3],-20%
same,growth at 10 µM,[4],-30.1%
same,growth at 10 µM,[5],-88%
same,GI50,[6]; read-out: GI50,1.89 µM
same,CC50,[6]; [27],> 100 µM
same,TGI,[6]; read-out: TGI,6.04 µM
same,GI50,[6]; read-out: pGI50 (converted),1.91 µM
same,CC50,[6]; [28],> 100 µM
same,TGI,[6]; read-out: pTGI (converted),6.03 µM
same,GI50,[7]; read-out: GI50,1.66 µM
same,CC50,[7]; [27],7.29 µM
same,TGI,[7]; read-out: TGI,3.48 µM
same,GI50,[7]; read-out: pGI50 (converted),1.66 µM
same,CC50,[7]; [28],7.24 µM
same,TGI,[7]; read-out: pTGI (converted),3.47 µM
same,growth at 10 µM,[8],-50.4%
same,GI50,[9]; read-out: GI50,0.627 µM
same,CC50,[9]; [27],5.82 µM
same,TGI,[9]; read-out: TGI,2.17 µM
same,GI50,[9]; read-out: pGI50 (converted),0.631 µM
same,CC50,[9]; [28],5.75 µM
same,TGI,[9]; read-out: pTGI (converted),2.19 µM
same,growth at 0.01 µM,[10],98%
same,growth at 0.01 µM,[11],101%
same,growth at 0.01 µM,[12],99%
same,growth at 10 µM,[13],-60.8%
same,growth at 10 µM,[14],-26%
same,growth at 10 µM,[15],0.63%
same,growth at 10 µM,[16],-80.7%
same,growth at 10 µM,[17],-54%
same,growth at 1 µM,[18],54%
same,growth at 10 µM,[19],-57%
same,growth at 0.01 µM,[20],73%
same,growth at 10 µM,[21],-73%
same,growth at 10 µM,[22],-80%
same,growth at 10 µM,[23],-68.9%
same,growth at 1 µM,[24],112%
same,growth at 0.01 µM,[25],102%
same,growth at 0.1 µM,[26],104%
Clc1ccc(-c2nc(Nc3ccc(-c4nc5ccccc5[nH]4)cc3)nc(N3CCOCC3)n2)cc1,growth at 100 µM,[1],-41%
same,growth at 0.01 µM,[2],103%
same,growth at 1 µM,[3],-19%
same,growth at 10 µM,[4],-100%
same,growth at 10 µM,[5],-91%
same,GI50,[6]; read-out: GI50,0.7 µM
same,CC50,[6]; [27],> 100 µM
same,TGI,[6]; read-out: TGI,3.02 µM
same,GI50,[6]; read-out: pGI50 (converted),0.708 µM
same,CC50,[6]; [28],> 100 µM
same,TGI,[6]; read-out: pTGI (converted),3.02 µM
same,GI50,[7]; read-out: GI50,0.196 µM
same,TGI,[7]; read-out: TGI,0.432 µM
same,GI50,[7]; read-out: pGI50 (converted),0.195 µM
same,TGI,[7]; read-out: pTGI (converted),0.437 µM
same,growth at 10 µM,[8],-73.8%
same,GI50,[9]; read-out: GI50,0.186 µM
same,CC50,[9]; [27],0.742 µM
same,TGI,[9]; read-out: TGI,0.372 µM
same,GI50,[9]; read-out: pGI50 (converted),0.186 µM
same,CC50,[9]; [28],0.741 µM
same,TGI,[9]; read-out: pTGI (converted),0.372 µM
same,growth at 0.01 µM,[10],94%
same,growth at 0.01 µM,[11],100%
same,growth at 0.01 µM,[12],101%
same,growth at 10 µM,[13],-87.5%
same,growth at 10 µM,[14],-21%
same,growth at 10 µM,[15],-74.7%
same,growth at 10 µM,[16],-89.9%
same,growth at 10 µM,[17],-70%
same,growth at 1 µM,[18],-20%
same,growth at 10 µM,[19],-71%
same,growth at 0.01 µM,[20],97%
same,growth at 10 µM,[21],-71%
same,growth at 10 µM,[22],-85%
same,growth at 10 µM,[23],-92.6%
same,growth at 1 µM,[24],32%
same,growth at 0.01 µM,[25],98%
same,growth at 0.1 µM,[26],102%
